Measured values from PMC9303924 (Proceedings of the National Academy of Sciences of the …, 2022).
pKd: −log10 of the molar value. “Also recorded” adds a separate entry of the source. Where two headings read alike, the source gives them in different places.

How the values were obtained:
McpA-LBD (A36-L277) [1] = biological target: T1, McpA-LBD (A36-L277) (Bacillus velezensis, UniProt A7Z835); test: Surface plasmon resonance; type: binding, Bacillus velezensis SQR9; conditions: SPR, compounds at 200 μM and 2 mM
T1 sequence (A7Z835 36-277): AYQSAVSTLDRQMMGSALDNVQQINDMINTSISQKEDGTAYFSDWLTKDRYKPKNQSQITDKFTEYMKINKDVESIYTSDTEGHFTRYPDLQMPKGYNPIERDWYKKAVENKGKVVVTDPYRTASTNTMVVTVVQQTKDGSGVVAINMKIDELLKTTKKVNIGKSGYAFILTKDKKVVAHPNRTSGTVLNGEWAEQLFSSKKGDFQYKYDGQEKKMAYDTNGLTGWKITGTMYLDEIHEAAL

McpA-LBD (A36-L277) [2] = biological target: T1, McpA-LBD (A36-L277); test: Biolayer interferometry; type: binding, Bacillus velezensis SQR9
[3] = test system: McpA/TlpA receptor chimeras in SQR9Δ8mcp; test: Chemotaxis of McpA receptor chimera strains compared; type: cell-based, Bacillus velezensis SQR9; conditions: strains with chimeras McpA_distal (M1) and McpA_proximal (M2)
Summary of the method: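 Chimeric receptors (McpA or TlpA LBD modules swapped) integrated at amyE of SQR9Δ8mcp; strains grown at 30 °C in low-salt LB. Microfluidic SlipChip run with 13 parallel units as duplicates: channels BSA-coated (10 mg/mL, 5 min); compound, cells and buffer in top, middle and bottom wells; 30 min in the dark. Cells counted by fluorescence microscopy; I30 = Ne/(Ne+Nc); attraction when above 0.6.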

McpA-LBD [4] = conditions: cited from earlier work
McpA-LBD [5] = conditions: cited from earlier work; remark: listed apart in the source

| Structure (SMILES) | interaction with McpA-LBD observed (McpA-LBD (A36-L277) [2]; BLI) | McpA-LBD module on which chemotaxis relies [3] | also measured |
| --- | --- | --- | --- |
| N[C@@H](CO)C(=O)O [Serine] | – | – | binding to McpA-LBD (McpA-LBD (A36-L277) [1]): binding for all ligands, except for serine and fucose |
| N[C@@H](Cc1ccc(O)cc1)C(=O)O [Tyrosine] | interaction | sensed by the membrane-proximal module | – |
| O=C[C@H](O)[C@H](O)[C@H](O)CO [Ribose] | interaction; also recorded: directly bound | – | pKd (McpA-LBD (A36-L277) [2]; BLI, McpA-LBD (A36-L277), 25 °C, 1:1 binding model): 5.71 |
| OC[C@@H](O)[C@@H](O)[C@@H](O)CO [Ribitol] | interaction; also recorded: directly bound | – | pKd (McpA-LBD (A36-L277) [2]): 5.36 |
| O=C(O)CC(O)(CC(=O)O)C(=O)O [Citric acid] | – | sensed by the membrane-proximal module | direct binding to McpA-LBD (McpA-LBD [4]): direct binding |
| O=C(O)CC(O)C(=O)O (stereo not shown) [Malic acid] | – | sensed by the membrane-proximal module | – |
| O=C[C@H](O)[C@@H](O)[C@@H](O)[C@H](O)CO [Galactose] | – | – | direct binding to McpA-LBD (McpA-LBD [5]): no direct binding |
| OC[C@H]1OC(O)[C@@H](O)[C@@H](O)[C@@H]1O (stereo partly shown) [Mannose] | interaction | – | – |
| O=C(O)C(=O)O [Oxalic acid] | – | sensed by the membrane-proximal module | – |
| N[C@@H](CC(=O)O)C(=O)O [Aspartic acid] | – | sensed by the membrane-proximal module | direct binding to McpA-LBD (McpA-LBD [4]): direct binding |
| N[C@@H](CCC(=O)O)C(=O)O [Glutamic acid] | – | sensed by the membrane-proximal module | – |
| C[C@H](O)[C@@H](O)[C@@H](O)[C@H](O)C=O [Fucose] | interaction; also recorded: directly bound | – | binding to McpA-LBD (McpA-LBD (A36-L277) [1]): binding for all ligands, except for serine and fucose |
| O=C(O)CCC(=O)O [Succinic acid] | – | sensed by the membrane-proximal module | – |
